Source: PubChem BioAssay
Compounds with a hit are over-represented: about 1.1% of the library has one in this group of screens.
Cneo AK release = causes C. neoformans cell lysis; adenylate kinase release luminescence, 4 h; normalised: neutral wells 0, clomiphene wells 100; lysis activity, % at 15 µM; 0.2% of 360,000 active; AID 651654;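 active means mean lysis activity across replicates of at least 80%, whatever share of replicates individually reach that level; inactive means mean lysis activity below 80%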
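Material: C. neoformans cells; Schedule: 4 h static compound exposure, 37 °C, read 1 h post-reagent; Measured by: adenylate kinase release luminescence; Read-out: signal increase indicating cell lysis; Controls: Clomiphene as positive lysis control.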
PglD DTNB = inhibitors of Campylobacter jejuni PglD acetyltransferase; purified PglD enzyme, DTNB colorimetric CoA detection; inhibition, % at 12.5 µM; 0.098% of 360,000 active; in the data active means inhibition above about 16%, passing the limit was not always enough
CAL PDZ FP-1 = CAL PDZ (human) peptide binding inhibition; Q9HD26; purified CAL PDZ, TMR-peptide fluorescence polarization, 1 h; AID 602252; inhibition, % at 24.9 µM; 0.92% of 300,000 active;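 active means mean inhibition of at least 30% with at least half of replicates also reaching 30%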;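 further: 0% = DMSO neutral control and 100% = excess unlabeled competitor peptide PRC23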
CAL PDZ FP-2 = human CAL PDZ-peptide interaction inhibition; Q9HD26; purified CAL PDZ, TMR-peptide fluorescence polarization, 1 h; inhibition, % at 20 µM; 0.02% of 330,000 active; AID 504414;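 active means highest replicate inhibition of at least 40%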;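 further: plate controls were DMSO neutral control wells for no effect and unlabeled competitor peptide control wells for full effect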
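Test system: purified CerCALP PDZ construct; Compound dosing: one concentration, 20 µM compound; Also added: TMR-labelled reporter peptide T*-PRC34 bound in PDZ groove; Read-out: inhibition from polarization loss; Controls: unlabelled peptide and DMSO controls; Signal: FP readout, S and P plane fluorescence; Incubation: 1 h at RT.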
miR122 inh = miR-122 inhibition in Huh7 cells; Huh7 miR-122 Renilla luciferase sensor, 48 h; neutral wells = 0, positive control = 100; activation (reporter increase), % at 12.5 µM; 0.3% of 340,000 active; AID 602342;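 active means mean replicate activation score at least 90 and every replicate individually at or above 90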;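 further: higher luciferase means less miR-122 activity so hits act as miR-122 inhibitors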
* = called active by the depositor; · = no result given; [ ] = another dose, or the depositor's remark.

SMILES | Cneo AK release | PglD DTNB | CAL PDZ FP-1 | CAL PDZ FP-2 | miR122 inh
Cc1c(C(=O)OCc2ccccc2)[nH]c2c1C(=O)CC(c1ccco1)C2 (stereo unspecified) | -1 | 3 | · | -1 | 139*
CCOC(=O)Nc1nc(-c2ccccc2)c(C(=O)c2ccc(Cl)cc2)s1 | 0 | 0 | -3 | -2 | 110*
Cc1ccc(C(OCC(O)CNCc2ccc(F)cc2)c2ccccc2)cc1 (stereo unspecified) | 11 | 1 | -2 | -2 | -21
O=C(N/N=C/c1ccccc1)c1[nH]ncc1Br | · | · | -4 | · | ·
O=C(COC(=O)Cc1ccccc1F)NNC(=O)c1ccc([N+](=O)[O-])cc1 | 2 | 1 | -7 | -2 | ·
O=S(=O)(Nc1ccc(Br)cc1)c1cccc(NS(=O)(=O)c2cccs2)c1 | 0 | 1 | -9 | -2 | 35
C[C@@H]1CN([C@@H](C)CO)S(=O)(=O)c2ccc(C#C[C@@H](C)O)cc2O[C@H]1CN(C)CC1CCOCC1 | 2 | 6 | · | · | 19[16.7 µM]
CC1CCCCN1C(=O)COC(=O)c1ccc(N2CCCC2=O)cc1 (stereo unspecified) | 1 | -3 | · | 1 | -5
COCC(=O)N1[C@@H]2CN(C(=O)Nc3cc(F)ccc3F)c3ccccc3[C@@H]2[C@@H]1CO | 21 | -1 | · | · | 29[16.7 µM]
C/C=C/c1ccc2c(c1)O[C@H](CN(C)CC1CCCC1)[C@@H](C)CN([C@H](C)CO)S2(=O)=O | 1 | 2 | · | · | 66[16.7 µM]
CN(C)C(=O)[C@H]1[C@H](CO)[C@H]2Cn3c(ccc(-c4cccc(F)c4)c3=O)[C@@H]1N2Cc1ccccc1 | -1 | -2 | · | · | ·
O=C1C=C(c2ccccc2)OC(c2ccccc2)O1 (stereo unspecified) | 2 | -1 | 47* | -8 | -4
CCCCNC(=O)CN1C(=O)c2cccc(N)c2C1=O | · | · | 66* | -1 | ·
C[C@@H]1CN([C@@H](C)CO)C(=O)c2cccc(NC(=O)NC3CCCCC3)c2O[C@H]1CN(C)Cc1ccc(Cl)c(Cl)c1 | 2 | -3 | · | · | 71[16.7 µM]
CNC[C@@H]1OCCCC[C@H](C)Oc2ccc(NS(=O)(=O)c3c(C)noc3C)cc2C(=O)N([C@H](C)CO)C[C@@H]1C | 4 | 1 | · | · | 0[16.7 µM]
COc1cccc(CNC(=O)C[C@H]2C=C[C@H](NS(=O)(=O)c3ccccc3OC)[C@H](CO)O2)c1 | -3 | 2 | · | · | ·
O=C(COc1ccc2c(c1)C(=O)CC1(CCCCC1)O2)NCc1ccccc1 | 5 | -4 | -1 | -5 | 220*
C[C@@H]1CCCCO[C@@H](CN(C)Cc2ccncc2)[C@@H](C)CN([C@@H](C)CO)C(=O)c2cc(NC(=O)CCC(F)(F)F)ccc2O1 | -1 | 1 | · | · | 7[16.7 µM]
CN(C)C(=O)c1cccc(-c2ccc3n(c2=O)C[C@@H]2[C@@H](CO)[C@H](C(=O)NCC(F)(F)F)[C@H]3N2C)c1 | 1 | -3 | · | · | ·
O=C(NNC(=O)c1ccc(NC(=O)c2ccccc2)cc1)Nc1ccccc1 | · | · | · | 1 | ·
CCNC(=O)c1ccc(C23CC4CC(CC(C4)C2)C3)o1 | -2 | -3 | 1 | -1 | 1
COc1ccc(CCN(C)C(=O)C2CCN(Cc3cccc(OC)c3OC)CC2)cc1OC | 17 | 6 | 37* | 4 | 3
Cc1cc(C(=O)Nc2cccc3c2O[C@@H](CN(C)Cc2ccncc2)[C@H](C)CN([C@H](C)CO)C3=O)n(C)n1 | 0 | -152 | · | · | 1[16.7 µM]
Cc1ccc(S(=O)(=O)N(C)C[C@H]2Oc3ccc(NC(=O)Nc4ccc5c(c4)OCO5)cc3CC(=O)N([C@H](C)CO)C[C@@H]2C)cc1 | -2 | -3 | · | · | -2[16.7 µM]
Cc1c(C(=O)N2CCCCC2)c(S(=O)(=O)N2CCC(C)CC2)c(C)n1C | 0 | 3 | 75* | -1 | 1
SMILES | Cneo AK release | PglD DTNB | CAL PDZ FP-1 | CAL PDZ FP-2 | miR122 inh
C[C@H]1CCCCO[C@@H](CN(C)Cc2ccncc2)[C@@H](C)CN([C@@H](C)CO)C(=O)c2cc(NC(=O)CCC(F)(F)F)ccc2O1 | 0 | -1 | · | · | 2[16.7 µM]
C[C@@H]1CN([C@H](C)CO)C(=O)c2cccc(NC(=O)Nc3ccccc3)c2O[C@H]1CN(C)S(=O)(=O)c1cn(C)cn1 | 38 | -3 | · | · | 4[16.7 µM]
COc1ccc(S(=O)(=O)NC2CCCC2)c(OC)c1 | 1 | -4 | -5 | -3 | ·
COc1ccc(NC(=O)n2ncc3c(C)cccc32)cc1OC | -6 | 1 | 1 | 0 | -6
Cc1ccc2nc(NC(=O)COC(=O)c3ccncc3)sc2c1 | · | · | 62* | 33 | ·
CC(=O)c1c(C)[nH]c(C(=O)OCC(=O)c2ccc3c(c2)NC(=O)CO3)c1C | 6 | -1 | 81* | -1 | 16
Cc1ccc(OC(C)C(=O)Nc2ccc(C)c(S(=O)(=O)Nc3ccc(C)cc3C)c2)cc1 (stereo unspecified) | · | · | -3 | -2 | 196*
C[C@H](CO)N1C[C@H](C)[C@H](CN(C)S(=O)(=O)c2cccs2)OCCCC[C@H](C)Oc2ccc(NS(=O)(=O)c3cccs3)cc2C1=O | 0 | -1 | · | · | -3[16.7 µM]
CCC(=O)N1CCc2cc(Br)cc(S(=O)(=O)N3CCCCC3CC)c21 (stereo unspecified) | 0 | -2 | 74* | -1 | 6
CNC(=O)CSc1nc2ccccc2c(=O)n1CCc1ccccc1 | -2 | -3 | -4 | -1 | -2
O=C(Nc1ccc(F)cc1)c1cc(Cl)sc1Cl | · | · | 87* | 27 | ·
COc1ccc(/C=N/NC(=O)c2ccc(CN3C(=O)c4cccc5cccc3c45)cc2)cc1O | · | · | 77* | -1 | ·
COc1ccc(OC)c(N(CC(=O)N2CCCCC2)S(=O)(=O)c2ccc(OC)c(OC)c2)c1 | 2 | -9 | -1 | -2 | 42
CCN(CCn1cccn1)Cc1ccccc1OCC(O)CN1CCc2ccccc2C1 (stereo unspecified) | · | · | -6 | -2 | ·
COC(=O)C1=C(O)/C(=C\c2ccc(OCC(=O)Nc3ccccc3OC)cc2)N=C1C | -1 | -1 | 73* | 0 | -4
Nc1c(N(CCC2=CCCCC2)C(=O)CCCOc2ccccc2)c(=O)[nH]c(=O)n1Cc1ccccc1 | 2 | -2 | 49* | -1 | ·
O=C(O)Cc1sc(-c2ccc(Cl)cc2)nc1-c1ccccc1 | -4 | 2 | 54* | -1 | 3
C[C@H]1CN([C@@H](C)CO)C(=O)Cc2cc(NC(=O)CCCCCC(=O)Nc3ccccc3N)ccc2O[C@H]1CN(C)S(=O)(=O)c1cccs1 | -1 | 2 | · | · | -7[16.7 µM]
O=C1Nc2ccc(Br)cc2C1(O)c1ccccc1 (stereo unspecified) | 1 | 4 | · | 0 | 2
Cc1ccc2c(Cl)c(C(=O)NCC(c3ccco3)N3CCCC3)sc2c1 (stereo unspecified) | 1 | 5 | 75* | -2 | 4
Cc1ccc(NC(=S)Nc2ccc(OC(F)F)c(Cl)c2)cc1F | · | · | 66* | 0 | ·
CCOCCc1nnc(NC(=O)CCC2CCCCC2)s1 | 3 | 2 | 74* | -6 | -9
